In the library only some 1.8% were active in any assay of this set; here they are far more common.
SIAE primary: human SIAE inhibitors, primary screen, biochemical, fluorescence polarization, FP-Rh probe, 1536-well HTS. hit rate 0.69% among 370,000. Sialate O-acetylesterase (Homo sapiens), Q9HAT2. inhibition, % at 9.66 µM. SIAE FP-Rh probe binding. AID 1053197, 2014;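 active = inhibition above a cutoff: mean of compounds within the control limits plus 3 SD of those, cut at about 17% in these data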;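 also: 0% = plate median of compound wells and 100% = probe without SIAE protein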
DDE Tn6 FP inh: inhibitors of Tn6 peptide binding to fibrin DD(E), primary screen, biochemical, fluorescence polarization, human fibrin, Tn6 probe; Fibrinogen beta chain (Homo sapiens), P02675; hit rate 0.21% among 370,000; Fibrin DD(E) TRITC-Tn6 fluorescence polarization displacement; inhibition, % at 8.3 µM;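 active = inhibition above a per-campaign cutoff: mean of compounds within control limits plus 3 SD, cut at about 15% in these data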;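 also: 0% = median of all compound wells on the plate and 100% = blocking peptide control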
Target sequence (P02675 whole entry, looked up): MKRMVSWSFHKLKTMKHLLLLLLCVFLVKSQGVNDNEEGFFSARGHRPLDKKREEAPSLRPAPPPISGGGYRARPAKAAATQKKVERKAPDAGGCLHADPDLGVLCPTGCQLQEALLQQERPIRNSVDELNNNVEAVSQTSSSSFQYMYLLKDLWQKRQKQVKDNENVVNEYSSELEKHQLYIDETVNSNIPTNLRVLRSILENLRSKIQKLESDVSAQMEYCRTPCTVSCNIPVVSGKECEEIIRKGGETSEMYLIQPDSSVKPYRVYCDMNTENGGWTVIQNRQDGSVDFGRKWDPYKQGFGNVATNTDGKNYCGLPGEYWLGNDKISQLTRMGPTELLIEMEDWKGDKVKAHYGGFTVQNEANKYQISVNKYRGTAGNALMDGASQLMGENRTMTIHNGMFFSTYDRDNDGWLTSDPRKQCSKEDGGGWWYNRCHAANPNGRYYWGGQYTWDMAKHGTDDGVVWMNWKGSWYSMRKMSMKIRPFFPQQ
HTRA1 inh: HTRA1 serine protease inhibitors, primary screen, biochemical, fluorescence polarization, HTS | recombinant HTRA1, FP-rhodamine activity-based probe | inhibition, % at 5.96 µM | hit rate 0.5% among 340,000; in the data active = inhibition above about 36%;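 also: 0% = enzyme with DMSO and 100% = wells lacking enzyme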
DDE Tn7 FP inh: inhibitors of Tn7 peptide binding to fibrin DD(E), primary screen, biochemical, fluorescence polarization, human fibrin, Tn7 probe. FP displacement of FITC-Tn7 peptide from fibrin DD(E); 0% = median of compound wells per plate. Fibrinogen beta chain (Homo sapiens), P02675. hit rate 0.13% among 370,000. AID 720508, 2013. inhibition, % at 8.3 µM;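 active = inhibition above the mean of compounds falling within the control limits plus 3 SD of them, cut at about 14% in these data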;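 also: 0% = plate median of compound wells and 100% = 10 µM Aha-Tn7 peptide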
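Test system: human clot-derived fibrin DD(E) complex / Quantity: 2 µM final DD(E) protein / Incubation: 10 min plus 3 h, room temperature / Measured by: fluorescence polarization / Benchmarks: high control of 10 µM Aha-Tn7 peptide / Replicates: singlicate testing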
mABHD4 FP: ABHD4 inhibitors, primary screen, biochemical, fluorescence polarization, mouse; (Lyso)-N-acylphosphatidylethanolamine lipase (Mus musculus), Q8VD66; purified mABHD4, FP-Rh probe fluorescence polarization; inhibition, % at 8.92 µM; hit rate 0.54% among 370,000; AID 720543, 2013;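 active = inhibition exceeding the mean over every tested compound plus 3 SD, cut at about 30% in these data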;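 also: 0% = plate median of compound wells and 100% = S159A mutant with DMSO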
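Assay system: mABHD4 protein; medium: HEPES pH 7.0, NaCl, Pluronic buffer; dosing: 8.92 µM, single dose; schedule: 45 min + 60 min at 25 °C; signal: FP readout, ex 525 nm / em 598 nm; read-out: normalized percent inhibition of probe labeling; repeats: single replicate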
TCR CD3 inh: inhibitors of human TCR-CD3 interaction, primary screen, biochemical, fluorescence, TAMRA-labeled TCR probe; T-cell receptor (TCR); inhibition, % at 9.4 µM; hit rate 0.37% among 360,000; in the data active = inhibition above about 19%;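 also: recombinant mutant TCR 2C K166C tagged with TAMRA read by polarization; 0% = receptor in buffer alone and 100% = receptor with positive control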
HTRA1 conf: HTRA1 protease inhibitors, retest, confirmation, biochemical, fluorescence polarization; shares compounds with HTRA1 inh; recombinant HTRA1, FP-rhodamine activity-based probe; inhibition, % at 5.96 µM; hit rate 66% among 1,600;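 active = mean inhibition over three repeats above a set limit taken from the earlier primary screen, cut at about 37% in these data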;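 also: 0% = HTRA1 with DMSO and 100% = wells lacking HTRA1; inhibitors block probe binding so polarization drops and inhibition rises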
An asterisk follows results filed as active; . = not tested or not shown.

SMILES | SIAE primary | DDE Tn6 FP inh | HTRA1 inh | DDE Tn7 FP inh | mABHD4 FP | TCR CD3 inh | HTRA1 conf
COc1ccc(C(=O)CSc2nnc(-c3n[nH]c4c3CCC4)n2N)cc1OC | 3.4 | 10.4 | . | 1.0 | 1.1 | . | .
Nc1nc(O)c(N=Nc2ccc(S(N)(=O)=O)cc2)c(=O)[nH]1 | -2.4 | -4.1 | . | 6.5 | -2.8 | -2.6 | .
COc1ccc(-c2cc3ccccc3n2CC(O)Cn2nc(C)cc2C)cc1 (configuration not stated) | 12.8 | 2.5 | 38.0* | 10.8 | -7.6 | 2.8 | -11.3
CN1CCN(C(c2ccc(Br)cc2)c2cc(Cl)c3cccnc3c2O)CC1 (configuration not stated) | -4.0 | -13.5 | 51.7* | -7.3 | -5.1 | -15.7 | 70.2*
CCN(CC)C(=O)CSc1ncnc2sccc12 | 2.6 | 0.9 | 1.7 | -8.1 | 10.3 | 9.8 | .
CC(N=Cc1cccc(O)c1O)c1ccccc1 (configuration not stated) | . | . | 66.1* | . | . | . | 100.1*
Cc1sc2nc(SCC(=O)c3ccc(O)c(O)c3)n(C)c(=O)c2c1C | -24.8 | -5.3 | . | -1.5 | 27.4 | . | .
CCn1nnnc1NCc1ccc(N2CCCC2)cc1 | 0.1 | 0.5 | 16.6 | 0.1 | -0.7 | 4.3 | .
COC(=O)C1=NN(C(=O)c2cccc(Br)c2)C(O)(c2ccc(Cl)cc2)C1 (configuration not stated) | 2.6 | -5.0 | 66.0* | -7.1 | 8.8 | 3.7 | 65.4*
CCOC(=O)C1=CN(Cc2ccco2)S(=O)(=O)N(C)C1c1ccc(C(F)(F)F)cc1 (configuration not stated) | -4.8 | -5.7 | -18.9 | 0.2 | -7.9 | 5.4 | .
CCOc1ccc(C(Nc2cccnc2)c2cc(Cl)c3cccnc3c2O)cc1 (configuration not stated) | -0.1 | 7.4 | 43.2* | 1.2 | -0.2 | 0.4 | 41.9*
CC(C)C(=O)NC(c1cccs1)c1cc([N+](=O)[O-])c2cccnc2c1O (configuration not stated) | . | . | 37.7* | . | . | . | 36.6*
O=C(NC1CCCCC1)c1ccc(S(=O)(=O)N2CCCCC2)cc1 | 5.7 | 4.9 | -1.0 | 0.0 | -5.2 | -7.9 | .
Cc1cc(C(=O)O)ccc1-c1ccc(/C=C2\NC(=O)N(Cc3ccccc3Cl)C2=O)o1 | . | . | -9.1 | . | . | . | .
CC(C1=CCCCC1)c1cnn(C)c1 (configuration not stated) | 1.2 | 3.0 | . | -2.2 | -2.4 | . | .
COc1ccc(N2CCN(C(=O)c3ccccc3N(C)S(=O)(=O)c3ccc(C)cc3)CC2)cc1 | 0.3 | -4.6 | -0.5 | 0.5 | -3.1 | -6.7 | .
CCc1cccc(C)c1NC(=O)COC(=O)c1c2c(nc3ccccc13)/C(=C\c1cccs1)CCC2 | -3.3 | -0.3 | -36.0 | 3.9 | -16.6 | 8.8 | .
COc1cc2[nH]c(=S)n(NC(=O)c3ccccc3)c(=O)c2cc1OC | 0.5 | -4.8 | 2.8 | 4.8 | -5.2 | 5.9 | .
CCOC(=O)C1Nc2ccc(OC(F)(F)F)cc2C2C=CCC12 (configuration not stated) | 6.2 | 4.0 | 57.8* | 0.7 | 11.3 | -0.9 | 55.3*
COc1ccc(CN2CCN(Cc3c[nH]c4ccccc34)CC2)cc1 | 1.2 | 10.3 | 18.2 | 4.9 | 18.4 | 1.0 | .
O=C(Nc1ccc(Nc2ccccc2)cc1)c1ccco1 | 5.9 | 5.4 | 38.4* | 7.9 | 11.9 | -4.2 | 33.9
Cc1cccc(-c2cccc3c4c([nH]c23)[C@@H]2C[C@H](N(C)C(=O)Nc3ccccc3)[C@H]([C@H](C)O)CN2CC4)c1 | -3.0 | -5.9 | . | -13.6 | -3.4 | . | .
O=C(Nc1ccc2nc(-c3ccco3)c(-c3ccco3)nc2c1)N1CCN(c2ccccn2)CC1 | 21.6* | -8.1 | 43.1* | -2.4 | 29.8* | 34.5* | -21.4
NS(=O)(=O)c1ccc2c(c1)C1C=CCC1C(C1CC=CCC1)N2 (configuration not stated) | 9.9 | -2.5 | 63.9* | 2.7 | 25.6 | 1.0 | 37.6*
Cc1cc(N=Nc2ccc(C)c(N=Nc3cc(C)c(N)cc3N)c2)c(N)cc1N | 10.6 | -19.0 | 76.8* | -1.1 | 26.7 | 2.4 | 73.7*
SMILES | SIAE primary | DDE Tn6 FP inh | HTRA1 inh | DDE Tn7 FP inh | mABHD4 FP | TCR CD3 inh | HTRA1 conf
Cc1[nH]n(-c2ccccc2)c(=O)c1C(c1ccccc1C(=O)O)c1c(C)[nH]n(-c2ccccc2)c1=O | 0.7 | -2.0 | -3.9 | -1.4 | 4.9 | 2.9 | .
COc1ccc(C(=O)Nc2ccc(Cl)c(S(=O)(=O)Nc3ccccc3OC)c2)cc1 | -90.5 | -4.2 | -59.2 | 1.4 | -89.8 | 2.5 | .
CNc1c(NS(=O)(=O)c2ccc(Cl)s2)c(=O)oc2ccccc12 | 1.8 | 2.1 | 128.6* | 2.1 | -2.0 | 9.0 | 13.9
Cc1ccc(C(NC(=O)C(C)C)c2cc([N+](=O)[O-])c3cccnc3c2O)cc1 (configuration not stated) | 3.2 | 5.8 | 37.0* | 1.2 | 16.8 | -4.3 | 65.2*
CC(C)N1CCCCC(NC(=O)c2ccc(F)cc2)C1=O (configuration not stated) | 8.6 | -1.2 | . | 5.1 | -3.6 | . | .
Cc1ccc(N=Nc2ccc(O)c3ncccc23)cc1 | 3.2 | -1.8 | 49.7* | 11.0 | 16.3 | 5.1 | 69.5*
O=C1C=C(O)c2[nH]c(=O)ccc2C1=O | 0.9 | 7.7 | 46.5* | 5.1 | 17.1 | 9.0 | 13.3
CC(CCN1CCC(C(O)(c2ccccc2)c2ccccc2)CC1)Oc1cccc(C(F)(F)F)c1 (configuration not stated) | -2.3 | 8.7 | . | 11.6 | 16.1 | . | .
COC(=O)C1CN(Cc2ccccc2)CCS(=O)(=O)N1Cc1ccc(Cl)cc1 (configuration not stated) | 1.8 | -3.6 | . | -6.7 | -3.6 | . | .
Cc1ccc(S(=O)(=O)NC(=O)Nc2ccc(N(C)C)cc2)cc1 | 4.7 | -2.8 | 43.9* | -0.5 | 25.0 | 5.6 | 44.8*
CCCC(=O)N1CCC[C@]2(CC[C@@H](CCC(C)=O)O2)C1 | 12.3 | 3.0 | . | 1.0 | 5.8 | . | .
COc1ccc(C(NC(C)=O)c2cc(Cl)c3cccnc3c2O)cc1OC (configuration not stated) | 15.2 | 7.3 | 42.1* | 9.2 | 5.6 | -2.4 | 56.0*
COc1ccc(C(=O)Oc2ccc3oc(=O)sc3c2)cc1 | -24.6 | 2.4 | 45.4* | -9.9 | -11.6 | 1.3 | 6.4
Cc1cccc2sc(NNC(=O)c3cc(-c4cccs4)nc4ccccc34)nc12 | -4.1 | -18.4 | 43.7* | -11.7 | -0.9 | -10.9 | 42.1*
COc1ccc(-n2nnnc2SCC(=O)c2ccc(O)c(O)c2)cc1 | 4.3 | 3.3 | 45.5* | -7.2 | 24.1 | 18.4 | 61.3*

Screens: PubChem, The Scripps Research Institute Molecular Screening Center
